Assay [1] relates to MCF10. Put plainly: Cytotoxicity against human MCF10 cells assessed as reduction in cell viability after 3 hrs by MTT assay. Conditions: MCF10, 3 h.
Assay [2] deals with T47D. Put plainly: Cytotoxicity against human T47D cells assessed as reduction in cell viability after 3 hrs by MTT assay. In general terms: Tetrazolium dyes change colour on reduction, which living cells bring about.
In assay [3] the test system is MDA-MB-435. Briefly: Cytotoxicity against human MDA-MB-435 assessed as growth inhibition at 10 uM by NCI protocol relative to control. Type of assay: functional, cell-based. A digest of the protocol:
(§1)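 Run by NCI as a single-dose screen at 10 μM across the sixty-cell-line panel, which covers nine human tumour tissue types. The read-out is percent growth inhibition of treated cells relative to untreated cells.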

Assay [4] deals with HOP-92. Put plainly: Cytotoxicity against human HOP-92 assessed as growth inhibition at 10 uM by NCI protocol relative to control. Type of assay: functional. Conditions: read-out: GI. A digest of the protocol: as §1
For assay [5], the system named is Hs-578T. Briefly: Cytotoxicity against human HS 578T assessed as growth inhibition at 10 uM by NCI protocol relative to control. Type of assay: functional. As to conditions: read-out: GI. A digest of the protocol:
as §1

Assay [6] deals with T47D. Briefly: Cytotoxicity against human T-47D assessed as growth inhibition at 10 uM by NCI protocol relative to control. Type of assay: functional. Conditions: read-out: GI. A digest of the protocol:
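Run by the NCI under its standard protocol: one dose of 10 μM against a sixty-line panel from nine human tumour tissues. Result given as percent growth inhibition of treated cells relative to untreated cells.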

Assay [7] concerns EKVX. Briefly: Cytotoxicity against human EKVX assessed as growth inhibition at 10 uM by NCI protocol relative to control. Type of assay: functional. Conditions: read-out: GI. A digest of the protocol:
as §1

The subject of assay [8] is A498. Briefly: Cytotoxicity against human A498 assessed as growth inhibition at 10 uM by NCI protocol relative to control. Type of assay: functional. Conditions: read-out: GI. A digest of the protocol: as §1

pIC50: −log10 of the molar value. Activity calls are given as the source filed them. The rule behind the calls is not given here.

Results on three compounds are retold here after ChEMBL document CHEMBL4819122, “Novel 4-(piperazin-1-yl)quinolin-2(1H)-one bearing thiazoles with antiproliferative activity through VEGFR-2-TK inhibition” (Bioorg Med Chem, 2021).

For orientation: pIC50 means the IC50 on a negative log10 scale, so that one unit is a factor of ten.

In the case of `CC[C@@]1(O)C(=O)OCc2c1cc1n(c2=O)Cc2cc3ccccc3nc2-1` [CAMPTOTHECIN], the pIC50 in assay [1] was 4.61.
Take `O=c1cc(N2CCNCC2)c2ccccc2n1-c1ccccc1`: in assay [2], the pIC50 was 4.04. For the same compound, the “growth inhibition (GI)” value in assay [3] was “inactive”. Also, in assay [4], the inhibition of growth at 10 µM came out at 17%.
`O=c1cc(N2CCNCC2)c2cc(F)ccc2[nH]1`: the pIC50 in assay [2] is 4.42. The inhibition of growth at 10 µM amounted to 19.6% in assay [5], 10.5% in assay [6], 56.2% in assay [7] and 26% in assay [8]. For the same compound, the “growth inhibition (GI)” value in assay [3] was “inactive”.
